Test results published in paper PMC6075728 (Bioconjugate chemistry, 2017).
“Also recorded” adds a separate entry of the source. Where a SMILES comes first, the peptide text is derived from it. Where no end group is shown, it is not given here. The star is where a group is joined. X1 = O=C(O)CN1CCN(CC(=O)O)CCN(CC(O)Cn2cc(CCCC(=O)*)nn2)CCN(CC(=O)O)CC1; PEG2 = NCCOCCOCCC(=O)O

Assays:
[1] = tested on: other organs and normal tissues; assay: Contrast enhanced T1-weighted MRI, other organs and normal tissues; assay type: in vivo, mouse (male athymic nude); settings: i.v.
[2] = tested on: PC3 prostate tumor xenografts (EDB-FN); assay: Contrast enhanced T1-weighted MRI, PC3 tumor xenografts; assay type: in vivo, mouse (male athymic nude); settings: for tumor differentiation: CNR/enhancement in PC3 vs LNCaP tumors: PC3 compared with LNCaP tumors, during 30 min after injection; for signal/contrast enhancement: T1-weighted MRI, up to 30 min post-injection; for contrast-to-noise ratio (CNR), range: first 30 min post-injection, i.v. (ZD2-Gd(HP-DO3A) 0.1 mmol/kg), ZD2-Gd(HP-DO3A) vs ProHance P < 0.05 at all time points
[3] = r1 relaxivity in PC3 tumor lysates; assay type: physicochemical; settings: T1 mapping phantom
[4] = tested on: LNCaP prostate tumor xenografts (EDB-FN); assay: Contrast enhanced T1-weighted MRI, LNCaP tumor xenografts; assay type: in vivo, mouse (male athymic nude); settings: for signal/contrast enhancement: T1-weighted MRI, up to 30 min post-injection; for contrast-to-noise ratio (CNR), range: first 30 min post-injection, i.v., 7T
[5] = Gd biodistribution / tissue retention; settings: 1 week after injection, ICP-OES
[6] = T1 relaxivity at 7T in PBS; assay type: physicochemical; settings: phantom, 3.12 - 50 μM
In short: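 Multi-compartment phantom of the test compound in PBS at 50, 25, 12.5, 6.25 and 3.12 μM, imaged on a horizontal 7T scanner. T1 maps came from an accelerated multi-slice method combining a saturation-recovery Look-Locker sequence with spiral k-space sampling. r1 was taken from the slope of 1/T1 plotted against concentration.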

EDB protein = EDB protein (Homo sapiens, UniProt P02751); assay: SPR binding to immobilized EDB protein; settings: second (blue) trend line
PC3 and LNCaP tumors = settings: after T1 mapping, about 30 min post-injection; n = 4
LNCaP tumors = assay: Quantitative T1 mapping, LNCaP tumors; assay type: in vivo, mouse (male athymic nude); settings: 30 min after injection
[7] = In vivo transmetallation and urinary excretion
[8] = In vitro chelate stability / transmetallation in PBS with Cu2+, Ca2+, Zn2+; assay type: physicochemical
PC3 tumors = assay: Quantitative T1 mapping, PC3 tumors; assay type: in vivo, mouse (male athymic nude); settings: 30 min after injection
low-grade tumor = settings: cited from earlier work
[9] = tested on: EDB-FN in PC3 tumor sections; assay: Confocal fluorescence of PC3 tumor sections; set-up: species or system mouse; settings: confocal microscopy
non-cancerous tissue = settings: cited from earlier work
[10] = tested on: high-grade human prostate tumor; settings: cited from earlier work

Chain of EDB protein (P02751 1271-1359 limits assumed): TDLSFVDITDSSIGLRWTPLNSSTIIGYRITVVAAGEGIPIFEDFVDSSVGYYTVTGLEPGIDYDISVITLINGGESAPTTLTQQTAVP

CC(O)CN1CCN(CC(=O)[O-])CCN(CC(=O)[O-])CCN(CC(=O)[O-])CC1.[Gd+3] (centres unmarked) [ProHance, gadoteridol, reference compound]
contrast enhancement in other organs and normal tissues [1]: did not produce significant contrast enhancement | tumor differentiation: CNR/enhancement in PC3 vs LNCaP tumors [2]: not significantly different | signal/contrast enhancement ([2]; PC3 tumors): modest contrast enhancement | contrast-to-noise ratio (CNR), range ([2]; PC3 tumors, 7T, n=5): 7~11 | r1 relaxivity [3]: 3.17 mM⁻¹ s⁻¹ | signal/contrast enhancement ([4]; LNCaP tumors): modest contrast enhancement | contrast-to-noise ratio (CNR), range ([4]; LNCaP tumors, n=5): 7~10

CC(C)[C@H](NC(=O)[C@@H](NC(=O)CCOCCOCCNC(=O)CCCc1cn(CC(O)CN2CCN(CC(=O)O)CCN(CC(=O)O)CCN(CC(=O)O)CC2)nn1)[C@@H](C)O)C(=O)N[C@@H](CCCNC(=N)N)C(=O)N[C@H](C(=O)N[C@@H](CO)C(=O)N[C@@H](C)C(=O)N[C@@H](CC(=O)O)C(=O)O)[C@@H](C)O (some centres unmarked) [ZD2-Gd(HP-DO3A)] ({X1-PEG2}-TVRTSAD-OH; C-terminus assumed)
tissue retention / accumulation ([5]; 0.1 mmol-Gd/kg tail vein, ZD2-Gd(HP-DO3A) n = 4, ProHance n = 3): minimal tissue accumulation; also recorded: same low tissue retention as ProHance; also recorded: No significant difference was seen between the two groups; also recorded: minimal body accumulation | Gd3+ concentration in most organs, including brain, heart, skin [5]: below the detection limit of ICP-OES in most of the organs | T1 relaxivity (r1) [6]: 3.7 mM⁻¹ s⁻¹ | weak binding site in SPR Scatchard plot (EDB protein): weak binding site | contrast enhancement in other organs and normal tissues [1]: did not produce significant contrast enhancement | tumor differentiation: CNR/enhancement in PC3 vs LNCaP tumors [2]: over two times higher | CNR increase at 10 min ([2]; PC3 tumors, 10 min post-injection, 0.1 mmol/kg i.v., n=5): over two-fold increase | contrast-to-noise ratio (CNR), peak ([2]; PC3 tumors, 30 min post-injection, 0.1 mmol/kg i.v., 7T, mean±SEM, n=5): 23.7±1.68 | CNR increase at 30 min ([2]; PC3 tumors, 30 min post-injection, 0.1 mmol/kg i.v., n=5): over five-fold increase | signal/contrast enhancement ([2]; PC3 tumors): strong signal enhancement within first 10 minutes post-injection | contrast-to-noise ratio (CNR), range ([2]; PC3 tumors, 7T, n=5): 12~25 | r1 relaxivity [3]: 4.12 mM⁻¹ s⁻¹ | Gd3+ concentration in tumors (ICP-OES) (PC3 and LNCaP tumors): significantly higher concentration in the PC3 tumors than in the LNCaP tumors and that of ProHance in both the tumors | signal/contrast enhancement ([4]; LNCaP tumors): significantly lower signal enhancement; also recorded: not evident in slow growing LNCaP tumors; also recorded: low enhancement | CNR increase ([4]; LNCaP tumors, first 30 min after 0.1 mmol/kg i.v., n=5): 10~60% | contrast-to-noise ratio (CNR), range ([4]; LNCaP tumors, n=5): 6~9 | CNR in LNCaP relative to PC3 tumors ([4]; LNCaP vs PC3, P < 0.01 for 10 and 20 min, P < 0.001 for 30 min post-injection): more than two times lower | tumor T1, post-contrast (LNCaP tumors): 2.54 ± 0.13 s | chelation stability in vivo ([7]; summary statement, Fig. 7): same high in vitro and in vivo chelation stability | renal clearance ([7]; urine, 24 hours post-injection): rapid clearance through renal filtration | injected dose excreted in urine ([7]; within 24 hours post-injection, 0.1 mmol-Gd/kg tail vein, ICP-OES): over 95% | relative Gd3+ content ([8]; 200-min incubation in PBS with and without Cu2+, Ca2+ or Zn2+): No decrease in Gd^3+ content was observed | transmetallation / chelate stability ([8]; 24 hours incubation with Cu2+, Ca2+ and Zn2+ in PBS, pH = 7.4): high chelate stability, comparable to its clinical analog ProHance, with no evident transmetallation | chelation stability in vitro ([8]; summary statement, Fig. 2): high chelate stability against transmetallation; also recorded: same high in vitro and in vivo chelation stability | tumor T1, post-contrast (PC3 tumors): 1.81 ± 0.07 s | change in relaxation rate (ΔR1) (PC3 tumors; n = 4): highest relaxation rate change in the PC3 tumors among all cases

Cys-Arg-Glu-Lys-Ala [CREKA-Gd(HP-DO3A), reference compound]
tumor differentiation: CNR/enhancement in PC3 vs LNCaP tumors [2]: no significant difference | signal/contrast enhancement ([2]; PC3 tumors): significant contrast enhancement in the periphery | signal/contrast enhancement ([4]; LNCaP tumors): significant contrast enhancement in the periphery

TVRTSAD [ZD2]
binding to low-grade tumor (low-grade tumor): low binding | reduction of PC3 tumor enhancement by competition ([2]; co-injection of excess free ZD2 peptide 0.5 mmol/kg with ZD2-Gd(HP-DO3A) 0.1 mmol/kg, PC3 tumors, n=3): significantly reduced signal enhancement and CNR; also recorded: blocked the binding of the targeted agent and reduced tumor enhancement in the PC3 tumors | colocalization with EDB-FN [9]: colocalize with the EDB-FN fibril network | binding in non-cancerous tissue (non-cancerous tissue): non-binding | binding to high-grade human prostate tumor [10]: strong specific binding
